For data set [1], the target named is T1, Protein kinase C delta type (Homo sapiens, UniProt Q05655). The data set is described as follows: Displacement of [3H]PDBu form human PKCdelta in presence of plasma membrane lipid mimetic mixture. A digest of the protocol:
(§1)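 [3H]PDBu competition on individual recombinant human PKC isozymes in 100 μg/mL total lipid mimicking the plasma-membrane inner leaflet (PC/PE/PS/PI/cholesterol 12:35:22:9:21); ID50 fitted to a sigmoidal competition curve, Ki = ID50/(1 + L/Kd); three independent determinations, mean ± SEM.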
Target sequence in this assay (Q05655 whole entry): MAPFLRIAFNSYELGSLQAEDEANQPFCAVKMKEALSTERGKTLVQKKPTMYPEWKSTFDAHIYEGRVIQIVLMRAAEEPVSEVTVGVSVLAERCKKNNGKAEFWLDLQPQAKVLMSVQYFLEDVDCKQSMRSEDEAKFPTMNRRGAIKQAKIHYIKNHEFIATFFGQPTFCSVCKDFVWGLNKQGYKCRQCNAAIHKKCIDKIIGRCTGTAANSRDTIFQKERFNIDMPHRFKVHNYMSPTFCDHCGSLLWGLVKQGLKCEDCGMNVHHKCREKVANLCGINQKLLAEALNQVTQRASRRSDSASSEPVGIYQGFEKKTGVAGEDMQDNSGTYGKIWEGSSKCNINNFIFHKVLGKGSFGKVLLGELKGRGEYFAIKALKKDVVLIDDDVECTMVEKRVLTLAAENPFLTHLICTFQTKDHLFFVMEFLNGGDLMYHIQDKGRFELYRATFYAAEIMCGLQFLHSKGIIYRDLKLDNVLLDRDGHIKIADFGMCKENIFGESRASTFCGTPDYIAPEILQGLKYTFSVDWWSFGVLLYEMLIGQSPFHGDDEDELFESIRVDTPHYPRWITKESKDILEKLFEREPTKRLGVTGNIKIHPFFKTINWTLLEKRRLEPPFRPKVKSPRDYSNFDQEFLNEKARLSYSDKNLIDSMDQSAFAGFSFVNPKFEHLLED

Data set [2] is described as follows: Membrane binding affinity to synthetic dimyristoylphosphatidylcholine/polydiacetylene vesicles assessed as increase in fluorescence chromatic response by fluorescence spectroscopy. The data set is classed as physicochemical. A digest of the protocol: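 DMPC/10,12-tricosadiynoic acid vesicles polymerized at 254 nm for 30 s, used at 0.5 mM total lipid in 50 mM Tris, pH 8; compounds in DMSO mixed with vesicles before buffer addition; fluorescence read at 485/555 nm excitation/emission, expressed as % of fully transformed red vesicles over a dose range.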

For data set [3], the target named is T2, Protein kinase C gamma type (Homo sapiens, UniProt P05129). The data set is described as follows: Displacement of [3H]PDBu form human PKCgamma in presence of phosphatidylserine. A digest of the protocol: (§2)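 Recombinant human PKC isozyme, single isozyme per assay, with 100 μg/mL phosphatidylserine; competition of unlabeled ligand against [20-3H]PDBu binding; ID50 from least-squares sigmoidal fit, converted to Ki = ID50/(1 + L/Kd), L being free [3H]PDBu at ID50; mean ± SEM of three independent experiments.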

Data set [4] addresses T3, Protein kinase C alpha type (Homo sapiens, UniProt P17252). The data set is described as follows: Activation of GFP-tagged PKCalpha expressed in CHO cells assessed as isozyme translocation from cytosol to plasma membrane at 10 uM by confocal microscopy. Type of data set: cell-based. A digest of the protocol:
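GFP-PKCα transiently transfected (Lipofectamine) into CHO cells grown in F12-K with 10% FBS; cells given 10 μM compound and redistribution followed over time by confocal microscopy (488 nm argon excitation), images every 30 s; kinetics of plasma-membrane translocation scored from four independent experiments.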

The target of data set [5] is T2, Protein kinase C gamma type. Description: Displacement of [3H]PDBu form human PKCgamma in presence of plasma membrane lipid mimetic mixture. A digest of the protocol: as §1
The target in data set [6] is T1, Protein kinase C delta type. The data set is described as follows: Displacement of [3H]PDBu form human PKCdelta in presence of phosphatidylserine. A digest of the protocol:
as §2
Target sequence in this assay (Q05655 whole entry): as the sequence (Q05655 whole entry) above

For data set [7], the target named is T3, Protein kinase C alpha type. The data set is described as follows: Displacement of [3H]PDBu form human PKCalpha in presence of plasma membrane lipid mimetic mixture. The method, boiled down: as §1
Data set [8] addresses T1, Protein kinase C delta type. Description: Activation of GFP-tagged PKCdelta expressed in CHO cells assessed as isozyme translocation from cytosol to internal membrane at 10 uM by confocal microscopy. Type of data set: cell-based. The method, boiled down: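 CHO cells in F12-K/10% FBS transiently transfected with GFP-PKCδ, exposed to 10 μM compound; confocal imaging at 488 nm every 30 s after addition; relative localization to plasma, nuclear and internal membranes scored semi-quantitatively (+ marks) over three independent experiments.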
Target sequence in this assay (Q05655 whole entry, looked up): as the sequence (Q05655 whole entry) above

The target in data set [9] is T4, Protein kinase C beta type (Homo sapiens, UniProt P05771). Description: Displacement of [3H]PDBu form human PKCbeta in presence of phosphatidylserine. A digest of the protocol: as §2
T4 sequence (P05771 whole entry): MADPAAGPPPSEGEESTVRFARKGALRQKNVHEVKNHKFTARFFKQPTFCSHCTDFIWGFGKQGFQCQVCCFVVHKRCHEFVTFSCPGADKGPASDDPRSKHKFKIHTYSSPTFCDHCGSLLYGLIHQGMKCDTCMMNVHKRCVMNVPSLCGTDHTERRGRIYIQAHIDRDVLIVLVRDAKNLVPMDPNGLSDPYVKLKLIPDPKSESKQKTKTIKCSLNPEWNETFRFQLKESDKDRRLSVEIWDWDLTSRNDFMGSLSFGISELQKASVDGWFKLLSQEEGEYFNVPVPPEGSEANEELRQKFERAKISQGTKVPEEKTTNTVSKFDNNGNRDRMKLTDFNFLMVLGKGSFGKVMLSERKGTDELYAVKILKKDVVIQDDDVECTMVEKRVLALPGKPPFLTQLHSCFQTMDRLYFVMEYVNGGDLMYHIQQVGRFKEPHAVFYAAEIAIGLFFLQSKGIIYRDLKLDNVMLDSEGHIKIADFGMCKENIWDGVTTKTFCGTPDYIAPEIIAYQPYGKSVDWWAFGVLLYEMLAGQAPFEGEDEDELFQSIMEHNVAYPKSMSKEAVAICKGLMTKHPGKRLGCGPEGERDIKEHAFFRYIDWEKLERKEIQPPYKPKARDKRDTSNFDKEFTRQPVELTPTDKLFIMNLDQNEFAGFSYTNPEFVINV
Data set [10] addresses T4, Protein kinase C beta type. Description: Displacement of [3H]PDBu form human PKCbeta in presence of plasma membrane lipid mimetic mixture. A digest of the protocol:
as §1

The target of data set [11] is T5, Protein kinase C epsilon type (Homo sapiens, UniProt Q02156).
T5 sequence (Q02156 whole entry): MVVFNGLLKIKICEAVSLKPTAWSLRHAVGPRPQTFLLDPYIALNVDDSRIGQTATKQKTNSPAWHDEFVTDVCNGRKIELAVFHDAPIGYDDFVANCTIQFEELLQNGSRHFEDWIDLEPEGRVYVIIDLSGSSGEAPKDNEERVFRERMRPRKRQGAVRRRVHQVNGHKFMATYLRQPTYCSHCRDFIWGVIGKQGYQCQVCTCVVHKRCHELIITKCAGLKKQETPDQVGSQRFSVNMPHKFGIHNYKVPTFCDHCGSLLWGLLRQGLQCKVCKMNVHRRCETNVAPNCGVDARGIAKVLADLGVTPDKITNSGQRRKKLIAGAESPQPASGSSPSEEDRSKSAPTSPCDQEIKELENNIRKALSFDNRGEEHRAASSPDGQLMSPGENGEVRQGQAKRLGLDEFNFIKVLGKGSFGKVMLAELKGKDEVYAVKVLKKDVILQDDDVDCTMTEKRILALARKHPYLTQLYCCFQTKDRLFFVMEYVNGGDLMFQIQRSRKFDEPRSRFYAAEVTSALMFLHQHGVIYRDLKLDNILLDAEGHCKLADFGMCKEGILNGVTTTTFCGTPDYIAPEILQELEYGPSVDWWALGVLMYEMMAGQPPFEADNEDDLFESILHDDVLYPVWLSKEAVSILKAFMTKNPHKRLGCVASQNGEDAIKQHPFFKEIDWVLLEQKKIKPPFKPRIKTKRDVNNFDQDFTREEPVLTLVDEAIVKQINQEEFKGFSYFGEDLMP
The data set is described as follows: Displacement of [3H]PDBu form human PKCepsilon in presence of phosphatidylserine. A digest of the protocol:
as §2

The target of data set [12] is T3, Protein kinase C alpha type. Description: Displacement of [3H]PDBu form human PKCalpha in presence of phosphatidylserine. The method, boiled down:
as §2

In data set [13] the target is T5, Protein kinase C epsilon type. Description: Displacement of [3H]PDBu form human PKCepsilon in presence of plasma membrane lipid mimetic mixture. The method, boiled down: as §1
Data set [14] deals with LNCaP. The data set is described as follows: Induction of apoptosis in human LNCAP cells after 48 hrs by flow cytometry relative to PMA. The data set is classed as functional, cell-based. A digest of the protocol: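 LNCaP cells in RPMI-1640/10% FBS, plated at ~60% confluency, treated with a concentration series for 48 h alongside 1 μM PMA; stained with YO-PRO-1 (1 μM final, 20 min, 4 °C, dark) then 7-AAD (5 μg/mL final, 10 min) and analyzed by flow cytometry; YO-PRO-1-positive cells taken as apoptotic, % of total; three experiments.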

The source made the active and inactive calls. The rule behind the calls is not given here.

In the case of `CC(C)=C1CC(CO)(COC(=O)CCOc2ccc(C#Cc3ccc(C)cc3)cc2)OC1=O` (stereo unspecified), the Ki in data set [1] came to 31.3 nM; in data set [3] it was 35 nM; in [5], 78 nM; in data set [6], 35.8 nM; in [7], 143 nM; in data set [9] it was 57 nM. Moreover, the inhibition constant (Ki) in data set [10] turned out to be 66 nM; in data set [11], 153 nM; in data set [12], 20.8 nM; in data set [13] it was 78.7 nM. For the same molecule, the result in data set [2] was Active. Further, the result in data set [4] and in [8] was Active.

With `CC(C)=C1CC(CO)(COC(=O)COc2ccc(C#Cc3ccc(C)cc3)cc2)OC1=O` (stereo unspecified), the Ki is 47.7 nM in data set [1]; 50.8 nM in data set [3]; 140 nM in [5]; 46.4 nM in data set [6]; 165 nM in data set [7]; 76 nM in data set [9]. Also, the Ki in [10] turned out to be 100 nM; in data set [11], 268 nM; in data set [12], 38 nM; in data set [13] it was 147 nM. Moreover, in data set [2], the result was Active. The outcome in [4], in [8] and in data set [14] was Active.

For `CC(C)=C1CC(CO)(COC(=O)c2ccc(C#Cc3ccc(C)cc3)cc2)OC1=O` (stereo unspecified), the Ki in data set [1] was found to be 2.74 nM; in [3] it was 6.2 nM; in [5], 15.7 nM; in [6], 5.4 nM; in data set [7] it was 15.8 nM; in data set [9], 4.1 nM. Also, the Ki in data set [10] turned out to be 12.6 nM; in [11], 10 nM; in data set [12] it was 6 nM; in data set [13], 8.3 nM. For the same molecule, in data set [2], the outcome was Active. For the same molecule, the result in data set [4] was Active.

With `CC(C)=C1CC(CO)(COC(=O)CCCOc2ccc(C#Cc3ccc(C)cc3)cc2)OC1=O` (stereo unspecified), the inhibition constant Ki in data set [1] stood at 11.6 nM; in data set [3], 12.3 nM; in data set [5], 31.7 nM; in data set [6] it was 11.9 nM; in data set [7], 76 nM; in [9] it was 15.2 nM. The Ki turned out to be 43.8 nM in data set [10], 37.9 nM in data set [11], 19.5 nM in [12] and 31.9 nM in [13]. The outcome in data set [2] was Active. In addition, the result in [4] was Active.
